Reference: ChEMBL document CHEMBL1123889, “Improved synthesis and antitumor activity of 1-deazaadenosine” (J Med Chem, 1987)

What was measured:
[1] = tested on: HeLa; test: The compound was tested in vitro for antitumor activity(50% inhibition of tumor cell growth) against HeLa human cell lines after 144 hr; assay type: functional; conditions: read-out: ID50 (the source's name)
How it was run: (§1)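 5 × 10^5 exponentially growing cells exposed to varying drug concentrations for 144 h, then counted with a Coulter counter. ID50 is the drug concentration in culture medium giving 50% inhibition of cell growth versus untreated controls.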

[2] = tested on: KB; test: The compound was tested in vitro for antitumor activity(50% inhibition of tumor cell growth) against KB human cell lines after 144 hr; assay type: functional; conditions: read-out: ID50 (the source's name); how it was run: as §1
[3] = tested on: KB; test: The compound was tested in vitro for antitumor activity(50% inhibition of tumor cell growth) against KB human cell lines after 72 hr; assay type: functional; conditions: read-out: ID50 (the source's name)
How it was run: (§2)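 5 × 10^5 exponentially growing human tumour cells were exposed to a range of drug concentrations for the stated time (72 or 144 h), then counted on a Coulter counter. ID50 is the concentration in the culture medium giving 50% inhibition of cell growth relative to untreated controls.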

[4] = tested on: L1210; test: Antitumor activity against leukemia L1210 cells at 12.5 mg/kg/day expressed as mean survival of treated mice (T) to untreated (C) was reported; assay type: functional, Mus musculus
[5] = tested on: L1210; test: Antitumor activity against leukemia L1210 cells at 25.0 mg/kg/day expressed as mean survival of treated mice (T) to untreated (C) was reported; assay type: functional, Mus musculus
[6] = tested on: L1210; test: Antitumor activity against leukemia L1210 cells at 6.3 mg/kg/day expressed as mean survival of treated mice (T) to untreated (C) was reported; assay type: functional, Mus musculus
[7] = tested on: L1210; test: Antitumor activity against leukemia L1210 cells at 12.5 mg/kg/day expressed as Number of mice died for toxicity to number of treated mice; 0/10 mice; assay type: functional, Mus musculus
[8] = tested on: L1210; test: Antitumor activity against leukemia L1210 cells at 6.3 mg/kg/day expressed as Number of mice died for toxicity to number of treated mice; 0/10 mice; assay type: functional, Mus musculus
[9] = tested on: L1210; test: (§3) The compound was tested in vitro for antitumor activity(50% inhibition of tumor cell growth) against the L1210 murine cell lines after 72 hours; assay type: functional; conditions: Mus musculus, L1210, 72 h; read-out: ID50 (the source's name)
How it was run: (§4)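 Murine leukemia cells (P388, the doxorubicin-resistant subline P388/DX, or L1210) were grown as suspension cultures in 1640 medium with 10% fetal calf serum, 20 µM 2-mercaptoethanol, […] and antibiotics, at 37 °C in humidified 5% CO2. 5 × 10^5 exponentially growing cells were exposed to a range of drug concentrations for 72 h, then Coulter-counted. ID50 is the concentration giving 50% growth inhibition versus untreated controls.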

[10] = tested on: Mus musculus; test: Antitumor activity against leukemia P388/DX cells at 12.5 mg/kg/day expressed as toxic deaths in mice was reported; 0/10 mice; assay type: functional
How it was run: (§5)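 BDF1 mice given 10^6 doxorubicin-resistant P388 cells ip; the line was kept by weekly ip passage with doxorubicin. Compound was dissolved in distilled water just before use and given ip daily for 7 days from 24 h post-inoculation; 10 mice per dose. %T/C = median survival of treated/control ×100, with 125 significant. Toxicity was judged by autopsy (spleen and liver shrinkage).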

[11] = tested on: Mus musculus; test: Antitumor activity against leukemia P388/DX cells at 3.1 mg/kg/day expressed as toxic deaths in mice was reported; 0/10 mice; assay type: functional; how it was run: as §5
[12] = tested on: Mus musculus; test: Antitumor activity against leukemia P388/DX cells at 6.3 mg/kg/day expressed as toxic deaths in mice was reported; 0/10 mice; assay type: functional; how it was run: as §5
[13] = organism: Mus musculus; test: (§6) The compound was tested in vitro for antitumor activity(50% inhibition of tumor cell growth) against the P388/doxorubicin resistant murine cell lines after 72 hours; assay type: functional; conditions: P388, 72 h, read-out: ID50 (the source's name); how it was run: as §4
[14] = tested on: Mus musculus; test: Antitumor activity against leukemia P388/DX cells at 3.1 mg/kg/day expressed as mean survival of treated mice (T) to untreated (C) was reported; assay type: functional; how it was run: as §5
[15] = tested on: Mus musculus; test: Antitumor activity against leukemia P388/DX cells at 6.3 mg/kg/day expressed as mean survival of treated mice (T) to untreated (C) was reported; assay type: functional; how it was run: as §5
[16] = tested on: Mus musculus; test: Antitumor activity against leukemia P388/DX cells at 12.5 mg/kg/day expressed as mean survival of treated mice (T) to untreated (C) was reported; assay type: functional; how it was run: as §5
[17] = tested on: P388; test: (§7) The compound was tested in vitro for antitumor activity(50% inhibition of tumor cell growth) against the P388 murine cell lines after 72 hours; assay type: functional; conditions: Mus musculus, P388, 72 h; read-out: ID50 (the source's name); how it was run: as §4
[18] = tested on: HeLa; test: The compound was tested in vitro for antitumor activity(50% inhibition of tumor cell growth) against HeLa human cell lines after 72 hr; assay type: functional; conditions: read-out: ID50 (the source's name); how it was run: as §2
[19] = tested on: L1210; test: Antitumor activity against leukemia L1210 cells at 25.0 mg/kg/day expressed as Number of mice died for toxicity to number of treated mice; 6/10 mice; assay type: organism-based; conditions: mouse, in vivo
[20] = tested on: L1210; test: Antitumor activity against leukemia L1210 cells at 150.0 mg/kg/day expressed as Number of mice died for toxicity to number of treated mice; 0/10 mice; assay type: functional, Mus musculus
[21] = tested on: L1210; test: Antitumor activity against leukemia L1210 cells at 75.0 mg/kg/day expressed as Number of mice died for toxicity to number of treated mice; 0/10 mice; assay type: functional, Mus musculus
[22] = tested on: L1210; test: Antitumor activity against leukemia L1210 cells at 150.0 mg/kg/day expressed as mean survival of treated mice (T) to untreated (C) was reported; assay type: functional, Mus musculus
[23] = tested on: L1210; test: Antitumor activity against leukemia L1210 cells at 75.0 mg/kg/day expressed as mean survival of treated mice (T) compared to untreated (C) was reported; assay type: functional, Mus musculus
[24] = tested on: Mus musculus; test: Antitumor activity against leukemia P388/DX cells at 100.0 mg/kg/day expressed as toxic deaths in mice was reported; 0/10 mice; assay type: functional
How it was run: (§8)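 BDF1 mice given 10^6 doxorubicin-resistant P388 cells ip. Compound was dissolved in distilled water just before use and given ip daily for 9 days from 24 h post-inoculation. %T/C = median survival of treated/control ×100, with 125 significant. Toxic deaths were judged by gross autopsy, mainly from reduced spleen and liver size.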

[25] = tested on: Mus musculus; test: Antitumor activity against leukemia P388/DX cells at 150.0 mg/kg/day expressed as mean survival of treated mice (T) to untreated (C) was reported; assay type: functional; how it was run: as §8
[26] = tested on: Mus musculus; test: Antitumor activity against leukemia P388/DX cells at 300.0 mg/kg/day expressed as mean survival of treated mice (T) to untreated (C) was reported; assay type: functional; how it was run: as §8
[27] = tested on: Mus musculus; test: Antitumor activity against leukemia P388/DX cells at 100.0 mg/kg/day expressed as mean survival of treated mice (T) to untreated (C) was reported; assay type: functional; how it was run: as §8
[28] = tested on: Mus musculus; test: Antitumor activity against leukemia P388/DX cells at 150.0 mg/kg/day expressed as toxic deaths in mice was reported; 2/20 mice; conditions: in vivo
[29] = tested on: Mus musculus; test: Antitumor activity against leukemia P388/DX cells at 300.0 mg/kg/day expressed as toxic deaths in mice was reported; 8/20 mice; conditions: in vivo
[30] = tested on: L1210; test: as §3; assay type: functional; conditions: Mus musculus, L1210, 72 h; read-out: ID50 (the source's name); remark: listed apart in the source
How it was run: (§9)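 Suspension cultures were grown in 1640 medium with 10% fetal calf serum, 20 µM 2-mercaptoethanol, […] and antibiotics at 37 °C in 5% CO2. 5×10^5 exponentially growing cells were exposed to varying drug concentrations for 72 h, then counted with a Coulter counter. ID50 is the concentration giving 50% growth inhibition versus untreated controls.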

[31] = organism: Mus musculus; test: as §6; assay type: functional; conditions: P388, 72 h, read-out: ID50 (the source's name); how it was run: as §9; remark: listed apart in the source
[32] = tested on: P388; test: as §7; assay type: functional; conditions: Mus musculus, P388, 72 h; read-out: ID50 (the source's name); how it was run: as §9; remark: listed apart in the source

SMILES	IC50 [1] [nM]	IC50 [2] [nM]	IC50 [3] [nM]	IC50 [9] [nM]	IC50 [13] [nM]	IC50 [17] [nM]	IC50 [18] [nM]	other results
Nc1ccnc2c1ncn2[C@@H]1O[C@H](CO)[C@@H](O)[C@H]1O	1200	600	300	1800	400	1100	1200	T/C [4]: 113%; T/C [5]: 88%; T/C [6]: 100%; Activity [7]: 0; Activity [8]: 0; Activity [10]: 0; Activity [11]: 0; Activity [12]: 0; T/C [14]: 106%; T/C [15]: 106%; T/C [16]: 111%; Activity [19]: 6
O=[N+]([O-])c1ccnc2c1ncn2C1O[C@H](CO)[C@@H](O)[C@H]1O (some centres not stated)	27000	13100	33800	11800	8100	12500	64100	Activity [20]: 0; Activity [21]: 0; T/C [22]: 106%; T/C [23]: 106%; Activity [24]: 0; T/C [25]: 97%; T/C [26]: 22%; T/C [27]: 95%; Activity [28]: 2; Activity [29]: 8
Nc1ncnc2c1ncn2[C@@H]1O[C@H](CO)[C@@H](O)[C@H]1O [ADENOSINE]	27700	25400	89800	23600	10800	12700	46000	
Nc1ccn([C@@H]2O[C@H](CO)[C@@H](O)[C@@H]2O)c(=O)n1 [CYTARABINE]	100	1100	1000	20	10	20	600	
O=c1[nH]cc(F)c(=O)[nH]1 [FLUOROURACIL]	800	2000	13800				6100	IC50 [30]: 400 nM; IC50 [31]: 100 nM; IC50 [32]: 300 nM
